Screening results deposited in PubChem BioAssay by Broad Institute.
ERp5 block: inhibitors of human ERp5; inhibition, % at 9.99 µM; ERp5 insulin aggregation, absorbance 650 nm, 90 min; AID 651711; 0.05% of 350,000 active; Q15084;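 active = mean replicate inhibition above about 25%, with every replicate also reaching it, limit read from the data, passing the limit was not always enough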
Target sequence (Q15084 whole entry, looked up): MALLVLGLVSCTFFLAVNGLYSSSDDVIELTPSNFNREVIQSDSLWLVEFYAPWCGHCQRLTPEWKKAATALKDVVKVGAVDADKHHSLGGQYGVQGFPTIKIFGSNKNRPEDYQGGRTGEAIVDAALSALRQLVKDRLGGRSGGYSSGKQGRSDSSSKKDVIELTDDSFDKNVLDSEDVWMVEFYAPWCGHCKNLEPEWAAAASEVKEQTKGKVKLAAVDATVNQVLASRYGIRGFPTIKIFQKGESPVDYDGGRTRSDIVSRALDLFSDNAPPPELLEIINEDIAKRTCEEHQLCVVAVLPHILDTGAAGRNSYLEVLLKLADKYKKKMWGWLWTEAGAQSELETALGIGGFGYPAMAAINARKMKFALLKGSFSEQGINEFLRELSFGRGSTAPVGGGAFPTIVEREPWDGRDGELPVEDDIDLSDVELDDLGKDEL
ARNT-TACC3 inh: disrupts binding between human ARNT and TACC3; Q9Y6A5; 0.66% of 390,000 active; AlphaScreen His-ARNT PAS-B/GST-TACC3 binding, luminescence; TACC3 fragment carries E629A point mutation; inhibition, % at 9.99 µM;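 active = mean inhibition of replicates at least 50% and at least half of replicates each reaching 50%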;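 also: 0% = complete ARNT plus TACC3 wells and 100% = ARNT alone without TACC3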
FN deposit inh: fibronectin deposition inhibition; AH1F fibroblasts, Alexa488-fibronectin deposition fluorescence, overnight; inhibition, % at 12.6 µM; 0.086% of 350,000 active; AID 743247;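 active = mean inhibition across replicates of 30% or more, regardless of how many single replicates reach that level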;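 also: positive control wells lacked labelled fibronectin entirely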
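Material: AH1F fibroblasts assembling fluorescent fibronectin matrix; amount: 10000 AH1F cells/well; medium: DMEM, 2% serum; reagent: Alexa488-fibronectin, 24 nM final in well; dosing: single compound dose, delivered by pin transfer; incubation: 1 h adhesion, overnight exposure; detection: fluorescence after three HBSS washes, excitation 485 nm, emission 525 nm; measure: fibronectin deposition inhibition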
FGF22 binding: binders of recombinant human FGF22 by thermal shift; Q9HCT0; SYPRO orange fluorescence; percent of sucrose octasulfate shift, DMSO zero; activity (Tm shift, normalised), % at 9.99 µM; 1.5% of 340,000 active; AID 651658;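 active = mean Tm shift, scaled 0 neutral to 100 positive control, at about 1.3% or above, every replicate too, limit read from the data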
Target sequence (Q9HCT0 whole entry, looked up): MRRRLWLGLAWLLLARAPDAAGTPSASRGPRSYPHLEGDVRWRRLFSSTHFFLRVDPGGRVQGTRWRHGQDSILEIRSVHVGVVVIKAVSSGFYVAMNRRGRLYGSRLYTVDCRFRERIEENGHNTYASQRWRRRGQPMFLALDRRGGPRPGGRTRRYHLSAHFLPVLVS
PDI turbidity: PDI (human) enzyme inhibition; P07237; PDI insulin aggregation turbidity, A650, 90 min; inhibition, % at 10 µM; 0.052% of 350,000 active; AID 588391;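 active = mean inhibition across replicates of 30% or more, whatever share of single replicates reach that level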
AF4-AF9 inh: blocks AF4 peptide binding to human AF9. 0.47% of 350,000 active. P42568. inhibition, % at 10 µM. AlphaScreen, biotin-AF4 peptide binding to FLAG-AF9. AID 651704;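 active = every replicate reaching a set inhibition limit, whatever the replicate mean, cut at about 25% in these data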;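 also: 0% = plate neutral control median and 100% = total signal loss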
* hit, by the source's call; nt = no result given. Rows were chosen to be rich in hits. Some 2.1% of all compounds tested hit in one or more screens of this group.

SMILES	ERp5 block	ARNT-TACC3 inh	FN deposit inh	FGF22 binding	PDI turbidity	AF4-AF9 inh
O=C1c2cc(O)cc(O)c2C(=O)c2c1cc(O)c([C@@H](CO)CCO)c2O	6	46*	nt	1	nt	18
COc1ccc(S(=O)(=O)Nc2ccc3c(c2)C(=O)N([C@@H](C)CO)C[C@H](C)[C@@H](CN(C)CC2CC2)O3)cc1	3	nt	-11	0	nt	1
COc1ccccc1-c1ccc2n(c1=O)C[C@@H]1[C@@H](CO)[C@H](C(=O)NCC3CC3)N(S(C)(=O)=O)[C@H]21	2	0	nt	0	nt	2
COC(=O)c1cn(CC(=O)NCc2ccco2)c2ccccc12	nt	-2	31*	nt	1	nt
CCN(CC)c1ccc(/C=C(\C#N)C(N)=O)cc1	2	2	5	43*	1	7
Cc1cccc(-c2cc(N3CCCN(C)CC3)n3nccc3n2)c1	7	nt	-3	0	-2	30*
C[C@H]1CN([C@@H](C)CO)S(=O)(=O)c2ccc(C#CC3CCCC3)cc2O[C@@H]1CN(C)S(C)(=O)=O	-3	-4	nt	0	nt	7
CC(=O)Nc1ccc(NC(=O)C(c2ccccc2)c2ccccc2)cc1	-8	1	6	0	11	1
CCc1cc(C)cc(OCCNC(=O)c2ncn[nH]2)c1	-6	33	nt	0	11	2
O=C(Nc1ccc2c(c1)OCO2)N[C@H]1C=C[C@@H](CC(=O)N2CCN(c3ccccc3)CC2)O[C@H]1CO	1	23	3	0	nt	6
CO[C@H]1CN(C)C(=O)c2ccc(NC(=O)C3CCCC3)cc2OC[C@@H](C)N(CCC(F)(F)F)C[C@H]1C	-2	0	-5	0	nt	28*
O=C(Nc1ccccc1C(=O)N/N=C/c1ccncc1)c1ccccc1	-4	nt	-5	44*	8	0
CC=Cc1ccc2n(c1=O)C[C@H]1[C@H](CO)[C@@H](C(=O)NC3Cc4ccccc4C3)[C@@H]2N1C(C)=O (mixture of isomers)	-1	-1	nt	0	nt	-5
Cc1ccc(S(=O)(=O)N2CCCC2CNC(=O)C(=O)NCc2ccc3c(c2)OCO3)cc1 (stereo not given)	0	nt	9	43*	12	12
CC(=O)c1cn(N(C)c2ncc(C(F)(F)F)cc2Cl)c(=O)[nH]c1=O	-12	nt	-8	42	-29	-3
CCS(=O)(=O)NCC[C@@H]1CC[C@@H](NC(=O)C2CCOCC2)[C@@H](CO)O1	4	-19	-7	0	nt	-3
C[C@H](CO)N1C[C@H](C)[C@H](CN(C)Cc2ccc(O)cc2)OCc2cn(nn2)CCCC1=O	3	-2	-5	0	nt	-4
CCCCC(=O)N1CCCC(c2nc(-c3cccc(OC)c3)no2)C1 (stereo not given)	3	11	-5	43*	-2	-3
CC(=O)N1CC2(C1)[C@H](c1ccc(-c3ccc(C#N)cc3)cc1)[C@@H](CO)N2CCC(F)(F)F	-5	nt	nt	nt	nt	-20
CCCNC(=O)N1C[C@H](C)[C@H](OC)CN(C)C(=O)c2ccc(NC(=O)C3CCC3)cc2OC[C@H]1C	1	-3	1	0	nt	-1
COc1ccc(Cn2nnnc2C(c2cc3cc(C)ccc3[nH]c2=O)N2CCN(C)CC2)cc1 (stereo not given)	10	20	3	44*	-1	1
CC(C)NC(=O)N(C)C[C@@H]1Oc2ccc(NC(=O)C3CC3)cc2C(=O)N([C@H](C)CO)C[C@@H]1C	8	3	nt	0	nt	1
COc1ccc(N2CCN(C3CCCN(S(=O)(=O)c4ccccc4)C3)CC2)cc1 (stereo not given)	-6	4	1	-1	-11	6
CCN(CC)CCCNC1=C(Cl)C(=O)c2ccccc2C1=O	4	15*	-7	-1	8	5
CC(CC(=O)OCC(=O)NC1CCS(=O)(=O)C1)c1ccccc1 (stereo not given)	-2	2	4	43*	3	4
SMILES	ERp5 block	ARNT-TACC3 inh	FN deposit inh	FGF22 binding	PDI turbidity	AF4-AF9 inh
CO[C@H]1CN(C)C(=O)c2ccc(NC(=O)Nc3ccccc3F)cc2OC[C@H](C)N(C)C[C@H]1C	4	1	7	0	nt	1
O=C(COC(=O)c1c[nH]c(=O)[nH]c1=O)Nc1ccccc1F	-2	-2	-1	43*	-3	-2
CCc1nc2ccc(C(=O)NCc3ccccc3OC)cn2c1N(C)Cc1ccc(N(C)C)cc1	-9	nt	2	0	20	26*
COc1cccc(S(=O)(=O)N[C@@H]2CC[C@H](CCN)O[C@@H]2CO)c1	0	5	-9	1	nt	4
CCNC(=O)Nc1ccc2c(c1)C(=O)N(C)[C@H]1CC[C@H](CC(=O)NCc3ccccc3F)O[C@@H]1CO2	1	-9	0	nt	nt	0
Cc1ccc2nc(COc3ccc(Cl)cc3)cc(=O)n2c1	-1	nt	-12	43*	1	-3
C/C=C/c1cnc2c(c1)C(=O)N([C@H](C)CO)C[C@@H](C)[C@@H](CN(C)C(=O)Nc1ccc(OC)cc1)O2	7	2	-5	0	nt	-2
C[C@H](CO)N1C[C@H](C)[C@@H](CN(C)Cc2ccc(C(F)(F)F)cc2)OCCCC[C@H](C)Oc2ccc(NC(=O)CCC(F)(F)F)cc2C1=O	-1	-8	nt	0	nt	2
O=C(C[C@H]1CC[C@H](NS(=O)(=O)c2cccc(F)c2)[C@@H](CO)O1)NCc1ccc2c(c1)OCO2	0	-3	11	0	nt	9
CC(=O)N1CCN(CC(=O)Nc2ccc3c(c2)CCC3)CC1	-4	-7	-4	44*	2	0
O=C(COC(=O)/C=C/c1ccc(Cl)cc1)NCCC1=CCCCC1	nt	-5	32*	nt	14	nt
Cc1n[nH]c(=S)n(NC(=O)/C=C/C(=O)Nn2c(=S)[nH]nc(C)c2=O)c1=O	-1	66*	7	0	4	-6
COc1cc(OC)cc(C(=O)NCC(=O)OCC(=O)N2c3ccccc3NC(=O)C2(C)C)c1	9	-5	nt	44*	-6	-12
CC(=O)c1ccc(OCc2cccc(C(F)(F)F)c2)cc1O	-4	-4	0	43*	-5	-1
COc1ccc2c(Cl)c(C(=O)NN3CCN(C)CC3)sc2c1	3	4	9	44*	-4	2
CSc1nc2ccc(NC(=O)C3=NN(c4ccccc4)C(=O)CC3)cc2s1	-6	10	-1	0	5	7
C[C@H](NC(=O)OC(C)(C)C)C(=O)N/N=C/c1cccc2nccnc12	2	27*	4	0	0	1
FC(F)(F)c1cc(CCN2CCNC[C@@H]2Cc2ccccc2)cc(C(F)(F)F)c1	7	1	-2	0	-2	27*
CC1CCN(C2=C(NS(=O)(=O)c3ccccc3)C(=O)c3ccccc3C2=O)CC1	6	13	3	0	3	57*
Cc1ccc(NS(=O)(=O)c2ccc(OCC(=O)NCc3cccnc3)cc2)cc1	-3	-13	2	0	-7	14
CO[C@@H]1CN(C)C(=O)c2cc(NC(C)=O)ccc2OC[C@H](C)N(CCC(F)(F)F)C[C@@H]1C	1	-18	-8	0	nt	-15
COc1ccc(C(=O)N/N=C/c2c(CO)cnc(C)c2O)cc1	1	72*	0	44*	-2	3
